Measurements: ChEMBL document CHEMBL4834438, “Synthesis and Biological Activity of Triterpene-Coumarin Conjugates” (J Nat Prod, 2021)
Calls of active or inactive are those of the source. The calls are words filed in the database; no cut-off is given here.

Legend:
[1] = system: HepG2; assay: Induction of mitochondrial membrane potential loss in human HepG2 cells assessed as fluorescence intensity at IC50 concentration measured after 72 hrs by rhodamine 123 staining based FACScan flow cytometry; type: functional, cell-based
How it was run: (§1)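 The medium was then renewed with dihydrorhodamine, which oxidizes to Rh123, for 1 h at 37 °C in 5% CO2. Cells were washed and resuspended in PBS, and fluorescence was read by FACScan (excitation 500, emission 536 nm). Three experiments, two replicates each, reported as mean ± SEM.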

[2] = system: HT-29; assay: Cell cycle arrest in human HT-29 cells assessed as increase in cells accumulation in G0/G1 phase at IC50 concentrations measured after 72 hrs by Propidium iodide staining based FACS cytometry analysis; type: functional
How it was run: (§2)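 Cells were seeded in 24-well plates (5 × 10^4 B16–F10 or 6 × 10^4 HT29 per well) and grown 24 h in DMEM with 10% FCS and 2 mM glutamine at 37 °C, 5% CO2. They were then exposed 72 h at the cancer-line IC50, washed in PBS, trypsinized and taken up in TBS, then in Vindelov buffer (RNase, PI, pH 8). Cells were kept on ice and given extra PI before reading. About 10 × 10^3 cells were read per run by FACS at 488 nm. Three experiments, two replicates each, reported as mean ± SEM.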

[3] = system: B16-F10; assay: Cell cycle arrest in mouse B16-F10 cells assessed as increase in cells accumulation in G0/G1 phase at IC50 concentrations measured after 72 hrs by Propidium iodide staining based FACS cytometry analysis; type: functional; how it was run: as §2
[4] = system: B16-F10; assay: Induction of mitochondrial membrane potential loss in mouse B16-F10 cells assessed as fluorescence intensity at IC50 concentration measured after 72 hrs by rhodamine 123 staining based FACScan flow cytometry; type: functional, cell-based; how it was run: as §1
[5] = system: HT-29; assay: Cell cycle arrest in human HT-29 cells assessed as decrease in cells accumulation in S phase at IC50 concentrations measured after 72 hrs by Propidium iodide staining based FACS cytometry analysis; type: functional; parameters: scale not given: the % may be the effect or the level left; how it was run: as §2
[6] = system: HepG2; assay: Induction of apoptosis in human HepG2 cells assessed as necrotic cells at IC50 concentrations measured after 72 hrs by Annexin V-FITC/Propidium iodide staining based FACS cytometry analysis; type: functional
How it was run: (§3)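 Seeding in 24-well plates was 5 × 10^4 B16–F10, 6 × 10^4 HT29 or 15 × 10^4 Hep G2 per well, followed by 24 h growth. Cells were treated in triplicate for 72 h at the respective IC50. Harvested cells went into HEPES binding buffer (pH 7.4, 140 mM NaCl, 2.5 mM CaCl2), with Annexin V-FITC added for 15 min at room temperature in the dark, then PI just before FACScan. About 10 × 10^3 cells were counted per sample. Results are mean ± SEM, relative to untreated control.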

[7] = system: HT-29; assay: Induction of apoptosis in human HT-29 cells assessed as necrotic cells at IC50 concentrations measured after 72 hrs by Annexin V-FITC/Propidium iodide staining based FACS cytometry analysis; type: functional; how it was run: as §3
[8] = system: B16-F10; assay: Cell cycle arrest in mouse B16-F10 cells assessed as decrease in cells accumulation in S phase at IC50 concentrations measured after 72 hrs by Propidium iodide staining based FACS cytometry analysis; type: functional; parameters: scale not given: the % may be the effect or the level left; how it was run: as §2
[9] = system: HT-29; assay: Induction of mitochondrial membrane potential loss in human HT-29 cells assessed as fluorescence intensity at IC50 concentration measured after 72 hrs by rhodamine 123 staining based FACScan flow cytometry; type: functional, cell-based; how it was run: as §1
[10] = system: B16-F10; assay: Induction of apoptosis in mouse B16-F10 cells assessed as necrotic cells at IC50 concentrations measured after 72 hrs by Annexin V-FITC/Propidium iodide staining based FACS cytometry analysis; type: functional; how it was run: as §3
[11] = system: HepG2; assay: Induction of apoptosis in human HepG2 cells assessed as total apoptosis at IC50 concentrations measured after 72 hrs by Annexin V-FITC/Propidium iodide staining based FACS cytometry analysis; type: functional; how it was run: as §3
[12] = system: HT-29; assay: Induction of apoptosis in human HT-29 cells assessed as total apoptosis at IC50 concentrations measured after 72 hrs by Annexin V-FITC/Propidium iodide staining based FACS cytometry analysis; type: functional; how it was run: as §3
[13] = system: B16-F10; assay: Induction of apoptosis in mouse B16-F10 cells assessed as total apoptosis at IC50 concentrations measured after 72 hrs by Annexin V-FITC/Propidium iodide staining based FACS cytometry analysis; type: functional; how it was run: as §3

Row | SMILES | Activity [1] | Activity [2] | Activity [3] | Activity [4] | Activity [5] [%] | Activity [6] [%] | Activity [7] [%] | Activity [8] [%] | Activity [9] | Activity [10] [%] | Activity [11] [%] | Activity [12] [%] | Activity [13] [%]
1 | CC1(C)CC[C@]2(C(=O)NCCCNC(=O)c3cc4ccccc4oc3=O)CC[C@]3(C)C(=CC[C@@H]4[C@@]5(C)C[C@@H](O)[C@H](O)C(C)(C)[C@@H]5CC[C@]43C)[C@@H]2C1 | Active | inactive | inactive | inactive | 10 | 5 | 5 | 10 | inactive | 5 | – | – | –
2 | CC1(C)CC[C@]2(C(=O)NCCCNC(=O)/C=C/c3ccc(O)cc3)CC[C@]3(C)C(=CC[C@@H]4[C@@]5(C)C[C@@H](O)[C@H](O)C(C)(C)[C@@H]5CC[C@]43C)[C@@H]2C1 | Active | – | – | inactive | 10 | 5 | 5 | 10 | inactive | 5 | 76 | 40 | 40
3 | CC1(C)CC[C@]2(C(=O)NCCCNC(=O)Cc3cc(=O)oc4cc(O)ccc34)CC[C@]3(C)C(=CC[C@@H]4[C@@]5(C)C[C@@H](O)[C@H](O)C(C)(C)[C@@H]5CC[C@]43C)[C@@H]2C1 | Active | – | – | inactive | 10 | 5 | 5 | 10 | inactive | 5 | 40 | – | 85
4 | CC1(C)CC[C@]2(C(=O)O)CC[C@]3(C)C(=CC[C@@H]4[C@@]5(C)C[C@@H](OC(=O)c6cc7ccccc7oc6=O)[C@H](OC(=O)c6cc7ccccc7oc6=O)C(C)(C)[C@@H]5CC[C@]43C)[C@@H]2C1 | Active | – | – | inactive | 10 | 5 | 5 | 10 | inactive | 5 | 40 | 58 | –
